The EternaBench riboswitch data

System: MS2 coat protein
Test: apparent Kd, MS2 coat protein; higher = weaker binding; RNA-MaP array; FMN 200 µM where present
How it was run: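 Green signal was scaled to red-channel RNA signal and control-cluster median Fmax, and the apparent Kd was taken as the median of filtered per-cluster binding-curve fits. The binding series used SNAP-549-labelled MS2 coat protein from 0.7 or 1.5 nM, doubling to 3 µM, on designs transcribed by stalled E. coli RNA polymerase on Illumina sequencing-chip clusters. Each series ran without and then with constant ligand in 100 mM Tris-HCl pH 7.5, 80 mM KCl, 4 mM MgCl2, BSA, DTT, yeast tRNA and Tween-20.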

[1] = designed as: ON switch for flavin mononucleotide, no ligand
[2] = ligand present: flavin mononucleotide, designed as: ON switch for flavin mononucleotide
[3] = designed as: OFF switch for flavin mononucleotide, no ligand
[4] = ligand present: flavin mononucleotide, designed as: OFF switch for flavin mononucleotide

Row | Sequence | apparent Kd [1] | apparent Kd [2] | apparent Kd [3] | apparent Kd [4]
1 | GGAUCCAACACAGGAUAUGCUGGACUUUGUCCAGCAGAAGGGUGUACAUGAGGAUCACCCAUGUAUUGGAUCCAUAUAUUUAAU | 996 nM | 80.8 nM |  | 
2 | CACUCAGGCACAUGAGGAUCACCCAUGUCCCGGAAGCCGAGACAGGAUAUGUGCCUCGAAUGUGCACAGAAGGGUCUACUAUGU | 374 nM | 264 nM |  | 
3 | AGCUAGUGAGGAUAUACGAACAUGUCAAAAGACUGUAAGGGACAUGAGGAUCACCCAUGUAGAAGGCACUAGCA |  |  | 45.2 nM | 384 nM
4 | AACCAACAUGAGGAUCACCCAUGUCAACCCAAGCGAGGAUAUCCGAGAAUAACAAUGGGAGGAGAAGGCGCGACCU | 73.4 nM | 55.6 nM |  | 
5 | UGCUACGGAGGAUAUACAUGAGGAUCACCCAUGUGAUAUAUUAUGCCGAGAGGCUAGUGUAGAAGGCCGUAGCU |  |  | 67 nM | 576 nM
6 | UUAAUUAAUUAAUUGCAGAAUUACAUGAGGAUCACCCAUGUAUAGGAUAUCGUCAGGAAUACUGACGAGAAGGAUACAAACUGC |  |  | 17.9 nM | 20.7 nM
7 | CGCGCGUCGACAGGAUAUACAGAUUGGCUCCGGUACAUGAGGAUCACCCAUGUAGAAGGGUCACGCACGGAUAGUACAUUAUUA |  |  | 8.44 nM | 28 nM
8 | GUAGCUAUCGGAGGAUAUUCAUAUCGGAAACGGACAUGAGGAUCACCCAUGUGGCGAAAGCCUUGGGAGAAGGCCGAUAGCUAC | 144 nM | 9.42 nM |  | 
9 | GCAUGGGCCGUCAGGAUAUAGGCGCCGUGAAGGUAUUAGAAGGGACAUGAGGAUCACCCAUGUAUGAGAAAAGA |  |  | 36.7 nM | 42.7 nM
10 | AUAUAUAGUGUGAGGAUAUGCUGGUCCUUGGAUCAGCAGAAGGCACAUGAGGAUCACCCAUGUAGUUUAUUUUU |  |  | 24.5 nM | 102 nM
11 | GGGAGGGAUACAGGAUAUAUGACAUGAGGAUACAUGAGACAUACAAACAUGAGGAUCACCCAUGUAUAGAAGGGUAAGGGAGGG |  |  | 173 nM | 240 nM
12 | UGAACUAUGUAGAAGGCCCAUAUUUAUAUAUAGGGAGGAUAUACAUGAGGAUCACCCAUGUAAAGAGCAAGAGGACUUGUCAGA |  |  | 14.2 nM | 37.3 nM
13 | UGCGAACAGGCUAACAUGAGGAUCACCCAUGUGGACUCAUGGUAGGAUAUCGGGAAGGAGGAAACCGAGAAGGGCCGGUGAGCC | 848 nM | 372 nM |  | 
14 | GUGUUACAUGAGGAUCACCCAUGUUGUUGUAGAUAAGGAUAUAUGGGAACGAGAGAAAUAAUAGAAGGUAUUAGGC | 71.2 nM | 67.7 nM |  | 
15 | CUUUUGUGAGGAUAUCUGGCUUCGAUCGUGAGAUCGAGGCUAGAGAAGGCACAUGAGGAUCACCCAUGUACCUC |  |  | 24.3 nM | 149 nM
16 | GUACUGUAGUGAGGAUAUACGAGUACGAUAGUACGGCGAUCCAUAUAUACAUGAGGAUCACCCAUGUAGAAGGCACUUCAGUAC |  |  | 8.66 nM | 109 nM
17 | UGAGCAUCAGGAUAUAUAUGGCGACCGUGAGGUCGAAGGUUACAUGAGGAUCACCCAUGUAGAAGGGAUGUUCU |  |  | 36.6 nM | 147 nM
18 | UUGGACGUCGUAGGAUAUGUAGGAUGUUCCUACAUGAGGAUCACCCAUGUUGACAUGGAAGAAGGACAGAAGGACGAUGUCCAU | 547 nM | 27 nM |  | 

Row | Sequence | apparent Kd [1] | apparent Kd [2] | apparent Kd [3] | apparent Kd [4]
19 | AAAACGGUAGGAUAUACAGUCCGUUGUCGAAUGAUGAAAAGACAUGAGGAUCACCCAUGUAGAAGGACCGAAAA |  |  | 54.8 nM | 125 nM
20 | AUGCUAGUGUGAGGAUAUUAACAUGAGGAUCACCCAUGUUGGAAGUACAUGACAUGAGGUACAUUUAAGAAGGUACAUUAGCAU |  |  | 69 nM | 77.1 nM
21 | GGUACCUUCACAGGAUAUGCUAUCGUUUCGGUAGCAGAAGGGUGAUACAUGAGGAUCACCCAUGUGGUGCCAGGGCGUGAGCCC | 842 nM | 329 nM |  | 
22 | GGCAAAUGAGCAGGAUAUACAGUACAUGCCUAAUGGACUCACGCACAUGAGGAUCACCCAUGUACGUAGAAGGGCUCCGAGGAG |  |  | 15.2 nM | 19.1 nM
23 | GCUGUGGCAUGAGGAUAUGGUCAGGUUUCCUGACCAGAAGGCAUGUCAAUAGACAUGAGGAUCACCCAUGUAGUUAACACAGCA | 514 nM | 45.9 nM |  | 
24 | UAAUAAUAAUAAUAGCAGAUUACAUGAGGAUCACCCAUGUAUAAGGAUAUCGUCAGGAAUACUGACGAGAAGGUAUACAACUGC |  |  | 18.9 nM | 25.7 nM
25 | AGCGCCAUCGUGAGAUGGCGUAUUACAUGAGGAUCACCCAUGUAGGAUAUCGAUUGCUUUGCAGUCGAGAAGGGCAUGUCCUAG |  |  | 35.8 nM | 42.7 nM
26 | AACGAAGAGGAGAAGGGUGAUGGGUCCUCAUGACCCGGAGGGCCGCGGCACAGGAUAUCCAUGUCACAUGAGGAUCACCCAUGU | 123 nM | 18.5 nM |  | 
27 | AAAUGCCUGUCGAUGCUCGACAUGAGGAUCACCCAUGUACAGCAGGAUAUGCAGAACAACCUCGUGCAGAAGGGCUGUACCAAU |  |  | 54.3 nM | 157 nM
28 | GGGUUGUGAGGAUAUUAGUUGUACGUCAAUAGACGUAUAAGUGAGAAGGCACAUGAGGAUCACCCAUGUUCCUG |  |  | 20.8 nM | 80.1 nM
29 | CGACAGCACACAGGAUAUCCUCGACUUUGUCGAGGAGAAGGGUGUAAACAUGAGGAUCACCCAUGUAUGCUGUCGAAAUUUAAU | 308 nM | 30.7 nM |  | 
30 | GGACGGUUAGUUAGGAUAUGCUCUACCUCGGUAGAGCAGAAGGGACAUGAGGAUCACCCAUGUGAAAACUGUUC |  |  | 19.4 nM | 21.3 nM
31 | GUGGUGUAGAUACAGGAUAUGUUGCUCGUAACAUGAGGAUCACCCAUGUAUCUAUGAGAUUAAAUGCAGAAGGGUGCACACCACG | 330 nM | 23.3 nM |  | 
32 | AUGUUACAUGAGGAUCACCCAUGUGAGGAUAUGUGUACUGGUAAAAAAGUGUUUGGCCACAGAAGGCAUUUGGA |  |  | 29.1 nM | 31.2 nM
33 | GAUCCUCGCGGAGGAUAUAUAAGUGGAUCACCCAUAGAAGGCCGAACAUGAGGAUCACCCAUGUGGAACAGGAUCACCGUUGUU | 79 nM | 77 nM |  | 
34 | UUAAAUCAUGUAGGAUAUGCAUGGCGAAGCUACGCAGAAGGACAUGAGGAUCACCCAUGUUCUAGCGUCUCAGUAGAGAUGCAA |  |  | 18.4 nM | 63.3 nM
35 | AUACAUGAGGAUCACCCAUGUUACUGGGUCUUAAUAGAUCGUAGAAGGAUGUUAUUAUAAAUUUCAUAGGAUAUACUAUUUUGU |  |  | 61.1 nM | 38.6 nM
36 | GCGUCGAGUGUGAGGAUAUGCUGGUCCUUGGAUCAGCAGAAGGCACAUGAGGAUCACCCAUGUGAAAACGAUGC |  |  | 22.7 nM | 140 nM
